# Laboratory results published in ChEMBL document CHEMBL1649105, “Development of Selective LH Receptor Agonists by Heterodimerization with a FSH Receptor Antagonist” (ACS Med Chem Lett, 2011).
# Calls of active or inactive are those of the source. No cut-off for these calls is given here.
# Legend:
# [1] = target: T1, Follicle-stimulating hormone receptor (Homo sapiens, UniProt P23945); test: Antagonist activity at human FSHR receptor expressed in CHO-K1 cells assessed as inhibition of FSH-induced luciferase activity by CRE-driven luciferase reporter gene assay relative to control
# T1 sequence (P23945 whole entry): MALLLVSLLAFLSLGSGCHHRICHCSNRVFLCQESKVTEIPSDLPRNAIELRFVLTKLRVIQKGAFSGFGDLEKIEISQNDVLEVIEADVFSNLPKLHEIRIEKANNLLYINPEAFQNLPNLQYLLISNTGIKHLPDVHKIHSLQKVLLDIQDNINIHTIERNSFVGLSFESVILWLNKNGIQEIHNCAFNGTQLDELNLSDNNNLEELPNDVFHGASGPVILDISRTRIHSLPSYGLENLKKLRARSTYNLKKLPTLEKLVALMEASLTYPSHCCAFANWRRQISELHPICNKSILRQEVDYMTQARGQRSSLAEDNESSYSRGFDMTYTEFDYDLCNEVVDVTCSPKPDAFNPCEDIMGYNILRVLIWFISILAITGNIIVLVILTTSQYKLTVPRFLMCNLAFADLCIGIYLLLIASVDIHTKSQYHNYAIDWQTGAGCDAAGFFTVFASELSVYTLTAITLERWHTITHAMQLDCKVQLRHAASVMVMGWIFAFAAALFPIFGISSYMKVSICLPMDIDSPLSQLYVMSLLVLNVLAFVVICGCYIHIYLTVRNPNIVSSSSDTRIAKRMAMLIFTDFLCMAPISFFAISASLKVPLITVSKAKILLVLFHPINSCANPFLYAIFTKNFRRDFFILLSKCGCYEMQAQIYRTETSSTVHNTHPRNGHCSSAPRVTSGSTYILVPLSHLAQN
# [2] = target: T2, Lutropin-choriogonadotropic hormone receptor (Homo sapiens, UniProt P22888); test: Antagonist activity at human LH receptor expressed in CHO-K1 cells assessed as inhibition of LH-induced luciferase activity by CRE-driven luciferase reporter gene assay; assay type: functional, cell-based
# [3] = target: T3, Follicle-stimulating hormone receptor (Homo sapiens) (UniProt P23945); test: Agonist activity at human FSHR receptor expressed in CHO-K1 cells assessed as stimulation of luciferase activity by CRE-driven luciferase reporter gene assay relative to control; assay type: functional, cell-based
# T3 sequence (whole entry): T1 sequence (P23945 whole entry)
# [4] = target: T2, Lutropin-choriogonadotropic hormone receptor; test: Agonist activity at human LH receptor expressed in CHO-K1 cells assessed as stimulation of luciferase activity by CRE-driven luciferase reporter gene assay; assay type: functional, cell-based
# Outline: (§1)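 EC50 or IC50 values were fitted from concentration–effect curves. Data come from two independent experiments, each run in duplicate, with SD generally below 0.3.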
# [5] = target: T1, Follicle-stimulating hormone receptor; test: Agonist activity at human FSHR receptor expressed in CHO-K1 cells assessed as stimulation of luciferase activity by CRE-driven luciferase reporter gene assay; assay type: functional, cell-based
# Outline: as §1
# [6] = target: T3, Follicle-stimulating hormone receptor (Homo sapiens); test: Agonist activity at human FSHR receptor expressed in CHO-K1 cells assessed as stimulation of luciferase activity at 10 uM by CRE-driven luciferase reporter gene assay relative to control; assay type: functional, cell-based
# [7] = target: T3, Follicle-stimulating hormone receptor (Homo sapiens); test: Antagonist activity at human FSHR receptor expressed in CHO-K1 cells assessed as inhibition of FSH-induced luciferase activity at 10 uM by CRE-driven luciferase reporter gene assay relative to control
# T2 sequence (P22888 whole entry): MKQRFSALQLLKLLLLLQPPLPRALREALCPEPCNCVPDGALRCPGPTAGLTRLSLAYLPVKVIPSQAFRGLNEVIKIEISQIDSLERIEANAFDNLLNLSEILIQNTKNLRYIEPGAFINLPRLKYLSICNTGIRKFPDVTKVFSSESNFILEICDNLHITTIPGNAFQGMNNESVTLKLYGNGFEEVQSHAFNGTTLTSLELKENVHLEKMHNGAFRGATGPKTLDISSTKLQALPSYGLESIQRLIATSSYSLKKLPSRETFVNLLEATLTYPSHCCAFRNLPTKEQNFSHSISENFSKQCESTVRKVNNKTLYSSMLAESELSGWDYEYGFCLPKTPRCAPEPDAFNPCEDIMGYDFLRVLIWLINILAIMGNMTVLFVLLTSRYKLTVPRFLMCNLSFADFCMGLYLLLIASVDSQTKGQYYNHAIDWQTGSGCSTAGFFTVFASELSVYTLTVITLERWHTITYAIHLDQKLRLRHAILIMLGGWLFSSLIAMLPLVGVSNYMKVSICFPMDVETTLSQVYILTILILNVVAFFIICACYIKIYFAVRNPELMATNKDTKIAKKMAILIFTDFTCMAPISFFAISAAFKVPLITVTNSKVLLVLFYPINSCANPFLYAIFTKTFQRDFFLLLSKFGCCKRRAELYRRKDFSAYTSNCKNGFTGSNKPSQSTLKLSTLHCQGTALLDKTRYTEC
SMILES,IC50 ([1]; cho-k1),inhibition [2],Emax [3] [%],EC50 ([4]; read-out: EC50) [nM],EC50 ([5]; read-out: EC50) [nM],Emax [6] [%],Imax [7] [%],IC50 ([1]; read-out: IC50) [nM],EC50 ([5]; cho-k1),EC50 ([4]; cho-k1)
CSc1nc(-c2cccc(NCC(=O)NCc3cn(CCOCCOCCn4cc(COc5ccc([C@]6(C)CC(C)(C)N(C(C)=O)c7ccc(NC(=O)c8ccc(-c9ccccc9)cc8)cc76)cc5)nn4)nn3)c2)c2c(N)c(C(=O)NC(C)(C)C)sc2n1,Not Active,inactive,–,75,–,18,–,–,–,–
CSc1nc(-c2cccc(NCC(=O)NCc3cn(CCOCCn4cc(COc5ccc([C@@]6(C)CC(C)(C)N(C(C)=O)c7ccc(NC(=O)c8ccc(-c9ccccc9)cc8)cc76)cc5)nn4)nn3)c2)c2c(N)c(C(=O)NC(C)(C)C)sc2n1,–,inactive,–,27,–,–,75,–,Not Active,–
CSc1nc(-c2cccc(NCC(=O)NCc3cn(CCOCCn4cc(COc5ccc([C@]6(C)CC(C)(C)N(C(C)=O)c7ccc(NC(=O)c8ccc(-c9ccccc9)cc8)cc76)cc5)nn4)nn3)c2)c2c(N)c(C(=O)NC(C)(C)C)sc2n1,Not Active,inactive,–,80,–,44,–,–,–,–
CSc1nc(-c2cccc(NCC(=O)NCc3cn(CCOCCOCCOCCn4cc(COc5ccc([C@]6(C)CC(C)(C)N(C(C)=O)c7ccc(NC(=O)c8ccc(-c9ccccc9)cc8)cc76)cc5)nn4)nn3)c2)c2c(N)c(C(=O)NC(C)(C)C)sc2n1,Not Active,inactive,–,57,–,31,–,–,–,–
CSc1nc(-c2cccc(NCC(=O)NCc3cn(CCn4cc(COc5ccc([C@@]6(C)CC(C)(C)N(C(C)=O)c7ccc(NC(=O)c8ccc(-c9ccccc9)cc8)cc76)cc5)nn4)nn3)c2)c2c(N)c(C(=O)NC(C)(C)C)sc2n1,–,inactive,–,10,–,–,65,–,Not Active,–
CSc1nc(-c2cccc(NCC(=O)NCc3cn(CCn4cc(COc5ccc([C@]6(C)CC(C)(C)N(C(C)=O)c7ccc(NC(=O)c8ccc(-c9ccccc9)cc8)cc76)cc5)nn4)nn3)c2)c2c(N)c(C(=O)NC(C)(C)C)sc2n1,Not Active,inactive,–,24,–,43,–,–,–,–
CSc1nc(-c2cccc(NCC(=O)NCc3cn(CCOCCOCCOCCn4cc(COc5ccc([C@@]6(C)CC(C)(C)N(C(C)=O)c7ccc(NC(=O)c8ccc(-c9ccccc9)cc8)cc76)cc5)nn4)nn3)c2)c2c(N)c(C(=O)NC(C)(C)C)sc2n1,–,inactive,–,61,–,–,65,1660,Not Active,–
C#CCNC(=O)CNc1cccc(-c2nc(SC)nc3sc(C(=O)NC(C)(C)C)c(N)c23)c1,Not Active,inactive,78,1,126,–,–,–,–,–
CSc1nc(-c2cccc(NCC(=O)NCc3cn(CCOCCOCCOCCOCCn4cc(COc5ccc([C@@]6(C)CC(C)(C)N(C(C)=O)c7ccc(NC(=O)c8ccc(-c9ccccc9)cc8)cc76)cc5)nn4)nn3)c2)c2c(N)c(C(=O)NC(C)(C)C)sc2n1,–,inactive,–,55,–,–,72,1020,Not Active,–

# Other lines, results leading:
IC50 ([1]; cho-k1),inhibition [2],Emax [3] [%],EC50 ([4]; read-out: EC50) [nM],EC50 ([5]; read-out: EC50) [nM],Emax [6] [%],Imax [7] [%],IC50 ([1]; read-out: IC50) [nM],EC50 ([5]; cho-k1),EC50 ([4]; cho-k1),SMILES
Not Active,inactive,81,5,397,–,–,–,–,–,CSc1nc(-c2cccc(NCC(=O)NCc3cn(CCOCCOCCN=[N+]=[N-])nn3)c2)c2c(N)c(C(=O)NC(C)(C)C)sc2n1
–,inactive,–,43,–,–,73,920,Not Active,–,CSc1nc(-c2cccc(NCC(=O)NCc3cn(CCOCCOCCn4cc(COc5ccc([C@@]6(C)CC(C)(C)N(C(C)=O)c7ccc(NC(=O)c8ccc(-c9ccccc9)cc8)cc76)cc5)nn4)nn3)c2)c2c(N)c(C(=O)NC(C)(C)C)sc2n1
Not Active,inactive,–,39,–,39,–,–,–,–,CSc1nc(-c2cccc(NCC(=O)NCc3cn(CCOCCOCCOCCOCCn4cc(COc5ccc([C@]6(C)CC(C)(C)N(C(C)=O)c7ccc(NC(=O)c8ccc(-c9ccccc9)cc8)cc76)cc5)nn4)nn3)c2)c2c(N)c(C(=O)NC(C)(C)C)sc2n1
–,inactive,–,–,–,–,–,324,Not Active,Not Active,CC(=O)N1c2ccc(NC(=O)c3ccc(-c4ccccc4)cc3)cc2[C@@](C)(c2ccc(OCc3cn(CCOCCOCCN=[N+]=[N-])nn3)cc2)CC1(C)C
–,inactive,–,–,–,–,–,39,Not Active,Not Active,C#CCOc1ccc([C@@]2(C)CC(C)(C)N(C(C)=O)c3ccc(NC(=O)c4ccc(-c5ccccc5)cc4)cc32)cc1
